Assay results reported in ChEMBL document CHEMBL3588757, “Structure-based design, synthesis and biological testing of piperazine-linked bis-epipodophyllotoxin etoposide analogs” (Bioorg Med Chem, 2015).

Legend:
Format in all cases: functional
SK-MEL-28 [1] = test: Cytotoxicity against human SK-MEL-28 cells assessed as cell growth at 0.05 uM by SRB assay; settings: read-out: Activity
786-0 [2] = test: Cytotoxicity against human 786-0 cells assessed as cell growth at 0.005 uM by SRB assay; settings: read-out: Activity
OVCAR-4 [3] = test: Cytotoxicity against human OVCAR4 cells assessed as cell growth at 0.5 uM by SRB assay; settings: read-out: Activity
SK-MEL-2 [4] = test: Cytotoxicity against human SK-MEL-2 cells assessed as cell growth at 0.5 uM by SRB assay; settings: read-out: Activity
KM12 = test: Cytotoxicity against human KM12 cells assessed as cell growth at 0.5 uM by SRB assay; settings: read-out: Activity
SN12C [5] = test: Cytotoxicity against human SN12C cells assessed as cell growth at 5 uM by SRB assay; settings: read-out: Activity
[6] = Cytotoxicity against human Hs578T cells assessed as cell growth at 0.5 uM by SRB assay; settings: Hs-578T, read-out: Activity
Summary of the method: (§1)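 Measured in the NCI-60 human tumour cell line panel using five-dose testing. Growth was recorded at each dose for each cell line, and a GI50 was derived for each line.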

DU-145 [7] = test: Cytotoxicity against human DU145 cells assessed as cell growth at 0.05 uM by SRB assay; settings: read-out: Activity; summary of the method: as §1
M14 = test: Cytotoxicity against human M14 cells assessed as cell growth at 0.5 uM by SRB assay; settings: read-out: Activity
RXF 393 = test: Cytotoxicity against human RXF393 cells assessed as cell growth at 5 uM by SRB assay; settings: read-out: Activity
SK-MEL-28 [8] = test: Cytotoxicity against human SK-MEL-28 cells assessed as cell growth at 50 uM by SRB assay; settings: read-out: Activity
786-0 [9] = test: Cytotoxicity against human 786-0 cells assessed as cell growth at 0.5 uM by SRB assay; settings: read-out: Activity
BT-549 [10] = test: Cytotoxicity against human BT549 cells by SRB assay
BT-549 [11] = test: Cytotoxicity against human BT549 cells assessed as cell growth at 0.05 uM by SRB assay; settings: read-out: Activity
[12] = Cytotoxicity against human NCI-ADR-RES cells assessed as cell growth at 50 uM by SRB assay; settings: read-out: Activity
COLO 205 = test: Cytotoxicity against human COLO205 cells assessed as cell growth at 0.5 uM by SRB assay; settings: read-out: Activity
HCC 2998 = test: Cytotoxicity against human HCC2998 cells assessed as cell growth at 0.05 uM by SRB assay; settings: read-out: Activity; summary of the method: as §1
UACC-62 = test: Cytotoxicity against human UACC62 cells assessed as cell growth at 5 uM by SRB assay; settings: read-out: Activity
OVCAR-5 = test: Cytotoxicity against human OVCAR5 cells by SRB assay
Summary of the method: (§2)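 NCI-60 panel screen; 5-dose testing giving GI50 per cell line, plus a single 10 µM one-dose test. Method details not given beyond the NCI screen.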

SF-268 = test: Cytotoxicity against human SF268 cells by SRB assay; summary of the method: as §2
NCI-H23 = test: Cytotoxicity against human NCI-H23 cells assessed as cell growth at 0.5 uM by SRB assay; settings: read-out: Activity
MDA-MB-231 = test: Cytotoxicity against human MDA-MB-231/ATCC cells assessed as cell growth at 5 uM by SRB assay; settings: read-out: Activity
SK-OV-3 = test: Cytotoxicity against human SKOV3 cells assessed as cell growth at 0.05 uM by SRB assay; settings: read-out: Activity
SNB-19 [13] = test: Cytotoxicity against human SNB19 cells assessed as cell growth at 0.5 uM by SRB assay; settings: read-out: Activity
MDA-MB-435 = test: Cytotoxicity against human MDA-MB-435 cells assessed as cell growth at 0.05 uM by SRB assay; settings: read-out: Activity
SR = test: Cytotoxicity against human SR cells assessed as cell growth at 0.005 uM by SRB assay; settings: read-out: Activity
HOP-62 = test: Cytotoxicity against human HOP62 cells assessed as cell growth at 50 uM by SRB assay; settings: read-out: Activity; summary of the method: as §1
NCI-H322M = test: Cytotoxicity against human NCI-H322M cells assessed as cell growth at 0.05 uM by SRB assay; settings: read-out: Activity
A498 = test: Cytotoxicity against human A498 cells assessed as cell growth at 5 uM by SRB assay; settings: read-out: Activity
DU-145 [14] = test: Cytotoxicity against human DU145 cells assessed as cell growth at 0.005 uM by SRB assay; settings: read-out: Activity
HOP-92 = test: Cytotoxicity against human HOP92 cells assessed as cell growth at 50 uM by SRB assay; settings: read-out: Activity; summary of the method: as §1
LOX IMVI = test: Cytotoxicity against human LOXIMVI cells by SRB assay; summary of the method: as §2
K562 = test: Relative resistance, ratio of IC50 for etoposide-resistant human K/VP.5 cells to IC50 for human K562 cells
SK-MEL-28 [15] = test: Cytotoxicity against human SK-MEL-28 cells assessed as cell growth at 0.005 uM by SRB assay; settings: read-out: Activity
PC-3 = test: Cytotoxicity against human PC3 cells assessed as cell growth at 50 uM by SRB assay; settings: read-out: Activity
SK-MEL-2 [16] = test: Cytotoxicity against human SK-MEL-2 cells assessed as cell growth at 5 uM by SRB assay; settings: read-out: Activity
SNB-19 [17] = test: Cytotoxicity against human SNB19 cells assessed as cell growth at 50 uM by SRB assay; settings: read-out: Activity
OVCAR-4 [18] = test: Cytotoxicity against human OVCAR4 cells assessed as cell growth at 50 uM by SRB assay; settings: read-out: Activity
MOLT-4 = test: Cytotoxicity against human MOLT4 cells by SRB assay; summary of the method: as §2
NCI-H460 = test: Cytotoxicity against human NCI-H460 cells by SRB assay; summary of the method: as §2
SN12C [19] = test: Cytotoxicity against human SN12C cells by SRB assay; summary of the method: as §2
ACHN = test: Cytotoxicity against human ACHN cells assessed as cell growth at 0.05 uM by SRB assay; settings: read-out: Activity
MDA-MB-468 = test: Cytotoxicity against human MDA-MB-468 cells assessed as cell growth at 0.005 uM by SRB assay; settings: read-out: Activity
[20] = read-out: LC50 (the source's name)
[21] = read-out: pLC50 (the source's name) (converted)

Compound: COc1cc([C@@H]2c3cc4c(cc3[C@@H](NC(=O)CN3CCN(CCCCCCCCCCN5CCN(CC(=O)N[C@@H]6c7cc8c(cc7[C@@H](c7cc(OC)c(O)c(OC)c7)[C@H]7C(=O)OC[C@@H]76)OCO8)CC5)CC3)[C@H]3COC(=O)[C@H]23)OCO4)cc(OC)c1O
- growth at 0.05 µM (SK-MEL-28 [1]): 100%
- growth at 0.005 µM (786-0 [2]): 97%
- growth at 0.5 µM (OVCAR-4 [3]): 77%
- growth at 0.5 µM (SK-MEL-2 [4]): 74%
- growth at 0.5 µM (KM12): 74%
- growth at 5 µM (SN12C [5]): 3%
- growth at 0.5 µM [6]: 77%
- growth at 0.05 µM (DU-145 [7]): 77%
- growth at 0.5 µM (M14): 65%
- growth at 5 µM (RXF 393): -34%
- growth at 50 µM (SK-MEL-28 [8]): -83%
- growth at 0.5 µM (786-0 [9]): 26%
- GI50 (BT-549 [10]; read-out: GI50): 0.576 µM
- TGI (BT-549 [10]; read-out: TGI): 1.46 µM
- GI50 (BT-549 [10]; read-out: pGI50 (converted)): 0.575 µM
- TGI (BT-549 [10]; read-out: pTGI (converted)): 1.48 µM
- growth at 0.05 µM (BT-549 [11]): 87%
- growth at 50 µM [12]: 23%
- growth at 0.5 µM (COLO 205): 72%
- growth at 0.05 µM (HCC 2998): 83%
- growth at 5 µM (UACC-62): 65%
- GI50 (OVCAR-5; read-out: GI50): 0.83 µM
- CC50 (OVCAR-5; [20]): 19.5 µM
- TGI (OVCAR-5; read-out: TGI): 5.65 µM
- GI50 (OVCAR-5; read-out: pGI50 (converted)): 0.832 µM
- CC50 (OVCAR-5; [21]): 19.5 µM
- TGI (OVCAR-5; read-out: pTGI (converted)): 5.62 µM
- GI50 (SF-268; read-out: GI50): 0.452 µM
- CC50 (SF-268; [20]): > 50 µM
- TGI (SF-268; read-out: TGI): 1.94 µM
- GI50 (SF-268; read-out: pGI50 (converted)): 0.457 µM
- CC50 (SF-268; [21]): > 50.1 µM
- TGI (SF-268; read-out: pTGI (converted)): 1.95 µM
- growth at 0.5 µM (NCI-H23): 25%
- growth at 5 µM (MDA-MB-231): -45%
- growth at 0.05 µM (SK-OV-3): 85%
- growth at 0.5 µM (SNB-19 [13]): 42%
- growth at 0.05 µM (MDA-MB-435): 87%
- growth at 0.005 µM (SR): 98%
- growth at 50 µM (HOP-62): -20%
- growth at 0.05 µM (NCI-H322M): 92%
- growth at 5 µM (A498): -9%
- growth at 0.005 µM (DU-145 [14]): 99%
- growth at 50 µM (HOP-92): -46%
- GI50 (LOX IMVI; read-out: GI50): 0.0731 µM
- GI50 (LOX IMVI; read-out: pGI50 (converted)): 0.0724 µM
- Ratio IC50 (K562): 2.6
- growth at 0.005 µM (SK-MEL-28 [15]): 96%
- growth at 50 µM (PC-3): -51%
- growth at 5 µM (SK-MEL-2 [16]): 47%
- growth at 50 µM (SNB-19 [17]): -92%
- growth at 50 µM (OVCAR-4 [18]): -77%
- GI50 (MOLT-4; read-out: GI50): 0.185 µM
- CC50 (MOLT-4; [20]): 6.02 µM
- TGI (MOLT-4; read-out: TGI): 1.4 µM
- GI50 (MOLT-4; read-out: pGI50 (converted)): 0.186 µM
- CC50 (MOLT-4; [21]): 6.03 µM
- TGI (MOLT-4; read-out: pTGI (converted)): 1.41 µM
- GI50 (NCI-H460; read-out: GI50): 2.66 µM
- CC50 (NCI-H460; [20]): 26.9 µM
- TGI (NCI-H460; read-out: TGI): 9.82 µM
- GI50 (NCI-H460; read-out: pGI50 (converted)): 2.63 µM
- CC50 (NCI-H460; [21]): 26.9 µM
- TGI (NCI-H460; read-out: pTGI (converted)): 9.77 µM
- GI50 (SN12C [19]; read-out: GI50): 0.185 µM
- CC50 (SN12C [19]; [20]): > 50 µM
- TGI (SN12C [19]; read-out: TGI): 5.82 µM
- GI50 (SN12C [19]; read-out: pGI50 (converted)): 0.186 µM
- CC50 (SN12C [19]; [21]): > 50.1 µM
- TGI (SN12C [19]; read-out: pTGI (converted)): 5.89 µM
- growth at 0.05 µM (ACHN): 88%
- growth at 0.005 µM (MDA-MB-468): 95%
